Measured values: ChEMBL document CHEMBL4689842, “EUbOPEN Chemogenomics Library wave 1” (2021)

Test system: Fibroblast
Assay: Multiplex assay against human fibroblast
Assay type: toxicity, cell-based
Summary of the method: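 Tubulin, mitochondrial-mass and membrane-permeability phenotypes are per cents of healthy-nucleus cells. Cells were gated by CellPathfinder machine learning into Hoechst high-intensity objects or normal cells, normal cells into healthy, pyknosed or fragmented nuclei, and pyknosed cells into mitotic or apoptotic. Before that, live cells stained at seeding with Hoechst33342, BioTracker Green Microtubule Cytoskeleton Dye, MitoTracker Red and Annexin V Alexa Fluor 680 were imaged on a CQ1 microscope at 37°C and 5% CO2 after compound addition.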

[1] = 12 h, 1 µM, compound concentration 1 uM, replicate 1
[2] = 12 h, 1 µM, compound concentration 1 uM, replicate 2
[3] = 12 h, 10 µM, compound concentration 10 uM, replicate 1
[4] = 12 h, 10 µM, compound concentration 10 uM, replicate 2
[5] = 24 h, 1 µM, compound concentration 1 uM, replicate 1
[6] = 24 h, 1 µM, compound concentration 1 uM, replicate 2
[7] = 24 h, 10 µM, compound concentration 10 uM, replicate 1
[8] = 24 h, 10 µM, compound concentration 10 uM, replicate 2
[9] = 48 h, 1 µM, compound concentration 1 uM, replicate 1
[10] = 48 h, 1 µM, compound concentration 1 uM, replicate 2
[11] = 48 h, 10 µM, compound concentration 10 uM, replicate 1
[12] = 48 h, 10 µM, compound concentration 10 uM, replicate 2

CCOc1cc2ncc(C#N)c(Nc3ccc(OCc4ccccn4)c(Cl)c3)c2cc1NC(=O)/C=C/CN(C)C [NERATINIB]
Population Apoptotic (%) [1]: 55%
Population Fragmented Nuclei (%) [1]: 21%
Population Healthy Nuclei (%) [1]: 37%
Population Hoechst High Intensity Objects (%) [1]: 14%
Population Membrane Permeable-Phenotype (%) [1]: 25%
Population Mitochondria Different-Phenotype (%) [1]: 13%
Population Mitotic Cells (%) [1]: 44%
Population Normal (%) [1]: 85%
Population Pyknosed Nuclei (%) [1]: 41%
Population Tubulin-Different-Phenotype (%) [1]: 58%
Total Cell Count [1]: 134
Population Apoptotic (%) [2]: 11%
Population Fragmented Nuclei (%) [2]: 9%
Population Healthy Nuclei (%) [2]: 82%
Population Hoechst High Intensity Objects (%) [2]: 8%
Population Membrane Permeable-Phenotype (%) [2]: 4%
Population Mitochondria Different-Phenotype (%) [2]: 18%
Population Mitotic Cells (%) [2]: 88%
Population Normal (%) [2]: 91%
Population Pyknosed Nuclei (%) [2]: 9%
Population Tubulin-Different-Phenotype (%) [2]: 15%
Total Cell Count [2]: 64
Population Apoptotic (%) [3]: 45%
Population Fragmented Nuclei (%) [3]: 25%
Population Healthy Nuclei (%) [3]: 44%
Population Hoechst High Intensity Objects (%) [3]: 34%
Population Membrane Permeable-Phenotype (%) [3]: 7%
Population Mitochondria Different-Phenotype (%) [3]: 1%
Population Mitotic Cells (%) [3]: 54%
Population Normal (%) [3]: 65%
Population Pyknosed Nuclei (%) [3]: 30%
Population Tubulin-Different-Phenotype (%) [3]: 13%
Total Cell Count [3]: 621
Population Apoptotic (%) [4]: 12%
Population Fragmented Nuclei (%) [4]: 35%
Population Healthy Nuclei (%) [4]: 50%
Population Hoechst High Intensity Objects (%) [4]: 27%
Population Mitochondria Different-Phenotype (%) [4]: 16%
Population Mitotic Cells (%) [4]: 87%
Population Normal (%) [4]: 72%
Population Pyknosed Nuclei (%) [4]: 13%
Population Tubulin-Different-Phenotype (%) [4]: 42%
Total Cell Count [4]: 109
Population Apoptotic (%) [5]: 64%
Population Fragmented Nuclei (%) [5]: 21%
Population Healthy Nuclei (%) [5]: 40%
Population Hoechst High Intensity Objects (%) [5]: 18%
Population Membrane Permeable-Phenotype (%) [5]: 32%
Population Mitochondria Different-Phenotype (%) [5]: 11%
Population Mitotic Cells (%) [5]: 35%
Population Normal (%) [5]: 81%
Population Pyknosed Nuclei (%) [5]: 37%
Population Tubulin-Different-Phenotype (%) [5]: 53%
Total Cell Count [5]: 129
Population Apoptotic (%) [6]: 23%
Population Fragmented Nuclei (%) [6]: 9%
Population Healthy Nuclei (%) [6]: 76%
Population Hoechst High Intensity Objects (%) [6]: 5%
Population Membrane Permeable-Phenotype (%) [6]: 5%
Population Mitochondria Different-Phenotype (%) [6]: 6%
Population Mitotic Cells (%) [6]: 76%
Population Normal (%) [6]: 94%
Population Pyknosed Nuclei (%) [6]: 14%
Population Tubulin-Different-Phenotype (%) [6]: 11%
Total Cell Count [6]: 73
Population Apoptotic (%) [7]: 52%
Population Fragmented Nuclei (%) [7]: 25%
Population Healthy Nuclei (%) [7]: 48%
Population Hoechst High Intensity Objects (%) [7]: 39%
Population Membrane Permeable-Phenotype (%) [7]: 3%
Population Mitochondria Different-Phenotype (%) [7]: 3%
Population Mitotic Cells (%) [7]: 47%
Population Normal (%) [7]: 60%
Population Pyknosed Nuclei (%) [7]: 26%
Population Tubulin-Different-Phenotype (%) [7]: 15%
Total Cell Count [7]: 651
Population Apoptotic (%) [8]: 12%
Population Fragmented Nuclei (%) [8]: 36%
Population Healthy Nuclei (%) [8]: 49%
Population Hoechst High Intensity Objects (%) [8]: 26%
Population Membrane Permeable-Phenotype (%) [8]: 10%
Population Mitochondria Different-Phenotype (%) [8]: 14%
Population Mitotic Cells (%) [8]: 87%
Population Normal (%) [8]: 73%
Population Pyknosed Nuclei (%) [8]: 14%
Population Tubulin-Different-Phenotype (%) [8]: 34%
Total Cell Count [8]: 124
Population Apoptotic (%) [9]: 61%
Population Fragmented Nuclei (%) [9]: 36%
Population Healthy Nuclei (%) [9]: 45%
Population Hoechst High Intensity Objects (%) [9]: 18%
Population Membrane Permeable-Phenotype (%) [9]: 26%
Population Mitochondria Different-Phenotype (%) [9]: 6%
Population Mitotic Cells (%) [9]: 38%
Population Normal (%) [9]: 81%
Population Pyknosed Nuclei (%) [9]: 18%
Population Tubulin-Different-Phenotype (%) [9]: 51%
Total Cell Count [9]: 122
Population Apoptotic (%) [10]: 33%
Population Fragmented Nuclei (%) [10]: 20%
Population Healthy Nuclei (%) [10]: 76%
Population Hoechst High Intensity Objects (%) [10]: 12%
Population Membrane Permeable-Phenotype (%) [10]: 9%
Population Mitochondria Different-Phenotype (%) [10]: 4%
Population Mitotic Cells (%) [10]: 66%
Population Normal (%) [10]: 87%
Population Pyknosed Nuclei (%) [10]: 2%
Population Tubulin-Different-Phenotype (%) [10]: 14%
Total Cell Count [10]: 123
Population Apoptotic (%) [11]: 55%
Population Fragmented Nuclei (%) [11]: 28%
Population Healthy Nuclei (%) [11]: 42%
Population Hoechst High Intensity Objects (%) [11]: 42%
Population Membrane Permeable-Phenotype (%) [11]: 5%
Population Mitochondria Different-Phenotype (%) [11]: 4%
Population Mitotic Cells (%) [11]: 44%
Population Normal (%) [11]: 57%
Population Pyknosed Nuclei (%) [11]: 28%
Population Tubulin-Different-Phenotype (%) [11]: 11%
Total Cell Count [11]: 626
Population Apoptotic (%) [12]: 62%
Population Fragmented Nuclei (%) [12]: 24%
Population Healthy Nuclei (%) [12]: 56%
Population Hoechst High Intensity Objects (%) [12]: 48%
Population Membrane Permeable-Phenotype (%) [12]: 2%
Population Mitochondria Different-Phenotype (%) [12]: 1%
Population Mitotic Cells (%) [12]: 37%
Population Normal (%) [12]: 51%
Population Pyknosed Nuclei (%) [12]: 19%
Population Tubulin-Different-Phenotype (%) [12]: 18%
Total Cell Count [12]: 814
